Calls of active or inactive are those of the source. The rule behind the calls is not given here.
What was measured:
[1] = test system: HL-60; experiment: Induction of apoptosis in human HL60 cells assessed as early apoptotic cells at 30 uM after 24 hrs using annexin-V FITC and PI staining by flow cytometry; type: functional
How it was run: (§1)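 HL60 cells (1 × 10^5) exposed to 30 μM final compound for 8 or 24 h. Cells were washed in annexin-binding buffer, stained with annexin V-FITC and PI for 10 min, and analyzed by flow cytometry (FL1 and FL2). Quadrants: early apoptotic annexin+/PI−, late apoptotic double positive, necrotic annexin−/PI+. Values are means of three experiments.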

[2] = test system: HL-60; experiment: Induction of apoptosis in human HL60 cells assessed as increase in cleaved caspase-3 level at 30 uM after 24 hrs by Western blot analysis; type: functional, cell-based
How it was run: (§2)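 HL60 cells (4 × 10^5) exposed to 30 μM final compound for 8 and 24 h, then lysed. Total protein was run on 15% SDS-PAGE and transferred to PVDF. Membranes were probed overnight at 4 °C with antibodies to caspase-3, cleaved caspase-3, caspase-8 and caspase-9, with β-actin as loading control.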

[3] = test system: HL-60; experiment: Induction of apoptosis in human HL60 cells assessed as decrease in procaspase-8 level at 30 uM after 24 hrs by Western blot analysis; type: functional, cell-based; how it was run: as §2
[4] = test system: HL-60; experiment: Induction of apoptosis in human HL60 cells assessed as late apoptotic cells at 30 uM after 8 hrs using annexin-V FITC and PI staining by flow cytometry; type: functional; how it was run: as §1
[5] = Cytotoxicity against human CRL1579 cells assessed as cell viability after 48 hrs by MTT assay; type: functional, cell-based
How it was run: (§3)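 Cells seeded at 3 × 10^3 per well and exposed to compounds from 1 × 10^-4 to 1 × 10^-6 M for 48 h. MTT was then added for 3 h, formazan dissolved in 0.04 M HCl in 2-propanol, and absorbance read at 570 nm against 630 nm. IC50 is the concentration giving 50% growth inhibition, from triplicate assays.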

[6] = test system: HL-60; experiment: Induction of apoptosis in human HL60 cells assessed as viable cells at 30 uM after 8 hrs using annexin-V FITC and PI staining by flow cytometry; type: functional; conditions: HL-60, 8 h, read-out: Activity; how it was run: as §1
[7] = test system: HL-60; experiment: Induction of apoptosis in human HL60 cells assessed as late apoptotic cells at 30 uM after 24 hrs using annexin-V FITC and PI staining by flow cytometry; type: functional; how it was run: as §1
[8] = test system: HL-60; experiment: Cytotoxicity against human HL60 cells assessed as cell viability after 48 hrs by MTT assay; type: functional, cell-based; conditions: HL-60, 48 h; how it was run: as §3
[9] = test system: HL-60; experiment: Induction of apoptosis in human HL60 cells assessed as decrease in procaspase-3 level at 30 uM after 24 hrs by Western blot analysis; type: functional, cell-based; how it was run: as §2
[10] = test system: HL-60; experiment: Induction of apoptosis in human HL60 cells assessed as viable cells at 30 uM after 24 hrs using annexin-V FITC and PI staining by flow cytometry; type: functional; conditions: HL-60, 24 h, read-out: Activity; how it was run: as §1
[11] = test system: HL-60; experiment: Induction of apoptosis in human HL60 cells assessed as increase in cleaved caspase-9 level at 30 uM after 24 hrs by Western blot analysis; type: functional, cell-based; how it was run: as §2
[12] = test system: A549; experiment: Cytotoxicity against human A549 cells assessed as cell viability after 48 hrs by MTT assay; type: functional, cell-based; conditions: A549, 48 h; how it was run: as §3
[13] = test system: SK-BR-3; experiment: Cytotoxicity against human SK-BR-3 cells assessed as cell viability after 48 hrs by MTT assay; type: functional, cell-based; conditions: SK-BR-3, 48 h; how it was run: as §3
[14] = test system: HL-60; experiment: Induction of apoptosis in human HL60 cells assessed as decrease in procaspase-9 level at 30 uM after 24 hrs by Western blot analysis; type: functional, cell-based; how it was run: as §2
[15] = test system: HL-60; experiment: Induction of apoptosis in human HL60 cells assessed as non-viable cells at 30 uM after 8 hrs using annexin-V FITC and PI staining by flow cytometry; type: functional; how it was run: as §1
[16] = test system: HL-60; experiment: Induction of apoptosis in human HL60 cells assessed as non-viable cells at 30 uM after 24 hrs using annexin-V FITC and PI staining by flow cytometry; type: functional; how it was run: as §1
[17] = Cytotoxicity against human AZ-521 cells assessed as cell viability after 48 hrs by MTT assay; type: functional, cell-based; conditions: AZ-521, 48 h; how it was run: as §3
[18] = test system: HL-60; experiment: Induction of apoptosis in human HL60 cells assessed as increase in cleaved caspase-8 level at 30 uM after 24 hrs by Western blot analysis; type: functional, cell-based; how it was run: as §2
[19] = test system: HL-60; experiment: Selectivity index, ratio of IC50 for human RPMI 1788 cells to IC50 for human HL60 cells; type: functional
[20] = test system: HL-60; experiment: Induction of apoptosis in human HL60 cells assessed as early apoptotic cells at 30 uM after 8 hrs using annexin-V FITC and PI staining by flow cytometry; type: functional; how it was run: as §1
[21] = Cytotoxicity against human RPMI 1788 cells assessed as cell viability after 48 hrs by MTT assay; type: cell-based; conditions: RPMI-1788, 48 h; how it was run: as §3

SMILES	Activity [1] [%]	Activity [2]	Activity [3]	Activity [4] [%]	IC50 [5] [µM]	viability at 30 µM [6] [%]	Activity [7] [%]	IC50 [8] [µM]	Activity [9]	viability at 30 µM [10] [%]	Activity [11]	IC50 [12] [µM]	IC50 [13] [µM]	Activity [14]	Activity [15] [%]	Activity [16] [%]	IC50 [17] [µM]	Activity [18]	Ratio IC50 [19]	Activity [20] [%]	further results
CC1(C)C(=O)C=C[C@]2(C)[C@H]3CC[C@@]4(C)[C@H](c5ccoc5)C(=O)[C@H]5O[C@]54[C@]3(C)[C@H](OC(=O)c3ccccc3)C[C@@H]12	51.8	Active	Active	3	> 20	56.9	15.5	3.1	Active	28.2	Active	> 20	> 20	Active	1.4	4.5	8.4	Active	5.19	38.7	IC50 [21]: 16.1 µM
CC1(C)C(=O)C=C[C@]2(C)[C@H]3CC[C@@]4(C)[C@H](c5ccoc5)OC(=O)[C@H]5O[C@]54[C@]3(C)[C@H](OC(=O)c3ccccc3)C[C@@H]12	41.4	Active	Active	0.7	> 20	88.1	45.7	2.9	Active	9.9	Active	> 20	> 20	Active	0.7	3	> 20	Active	0.69	10.5	IC50 [21]: 2 µM
COC(=O)C[C@H]1[C@]2(C)C3=C(C)[C@H](c4ccoc4)C[C@H]3O[C@@H]2[C@@H]2OC[C@]3(C)C=CC(=O)[C@@]1(C)[C@@H]23	18.7	Active	Active	11.8	14.2	73.7	28.1	2.7	Active	49.8	Active	9.3	1.7	Active	3.5	3.4	2.4	Active	1	10.9	IC50 [21]: 2.7 µM
CC(=O)O[C@@H]1C[C@H]2C(C)(C)C(=O)C=C[C@]2(C)[C@H]2CC[C@@]3(C)[C@H](c4ccoc4)C(=O)[C@H]4O[C@]43[C@@]21C [EPOXYAZADIRADIONE]	–	–	–	–	> 20	–	–	9.3	–	–	–	> 20	12.3	–	–	–	> 20	–	–	–	–
CC(=O)O[C@@H]1C[C@H]2C(C)(C)C(=O)C=C[C@]2(C)[C@H]2CC[C@]3(C)C(=C(O)C(=O)[C@H]3c3ccoc3)[C@@]21C	–	–	–	–	> 20	–	–	> 20	–	–	–	> 20	> 20	–	–	–	> 20	–	–	–	–

From ChEMBL document CHEMBL1773010, “Cytotoxic and apoptosis-inducing activities of limonoids from the seeds of Azadirachta indica (neem)” (J Nat Prod, 2011)
